The source of these data is ChEMBL document CHEMBL1146382, “Design and synthesis of BACE1 inhibitors containing a novel norstatine derivative (2R,3R)-3-amino-2-hydroxy-4-(phenylthio)butyric acid” (Bioorg Med Chem Lett, 2007).

Numbered stars: 1 amine (or outer) side, 2 acyl side, 3 side chain; on linkers, the order of the positions; unused ones are H or OH. Square brackets hold non-standard residues; d marks the D form. Peptide text beside a SMILES is read from it. β3hPhe(2R-OH) = O=C([C@H](O)[C@H](Cc1ccccc1)N[*:1])[*:2]; X1 = O=C([C@H](O)[C@H](CSc1ccccc1)N[*:1])[*:2]

In test [1] the target is Beta-secretase 1 (Homo sapiens) (UniProt P56817). The experiment in a line: Inhibition of human recombinant BACE1 at 0.2 uM. The essentials:
(§1)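 Recombinant human BACE1 enzymatic assay. Inhibition is expressed as the percent decrease in substrate cleaved by the enzyme.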

Test [2] shares this target. Description: Inhibition of human recombinant BACE1 at 2 uM. The essentials: as §1

Beta-secretase 1 (Homo sapiens), sequence (P56817 whole entry): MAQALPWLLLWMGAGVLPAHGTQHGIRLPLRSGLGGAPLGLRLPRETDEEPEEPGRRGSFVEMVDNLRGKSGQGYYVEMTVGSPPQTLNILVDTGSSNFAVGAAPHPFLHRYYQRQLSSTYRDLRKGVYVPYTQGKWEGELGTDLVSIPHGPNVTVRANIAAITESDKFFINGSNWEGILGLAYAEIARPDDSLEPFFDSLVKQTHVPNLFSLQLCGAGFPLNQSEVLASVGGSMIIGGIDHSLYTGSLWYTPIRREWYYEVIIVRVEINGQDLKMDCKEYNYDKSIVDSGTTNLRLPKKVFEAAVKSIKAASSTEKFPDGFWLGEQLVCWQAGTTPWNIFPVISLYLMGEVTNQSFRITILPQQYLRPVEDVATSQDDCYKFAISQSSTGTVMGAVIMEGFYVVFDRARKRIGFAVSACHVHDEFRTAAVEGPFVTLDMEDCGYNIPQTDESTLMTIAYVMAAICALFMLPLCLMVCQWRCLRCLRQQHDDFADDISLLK

For the compound `CC(C)C[C@H](NC(=O)[C@@H](NC(=O)[C@@H](N)CCC(=O)O)C(C)C)C(=O)N[C@@H](Cc1ccccc1)[C@@H](O)C(=O)N[C@@H](CC(=O)O)C(=O)N[C@@H](C)C(=O)N[C@@H](CCC(=O)O)C(=O)N[C@@H](Cc1ccccc1)C(=O)O` (H-EVL[β3hPhe(2R-OH)]DAEF-OH), the inhibition (in general, how much of the control response was suppressed) in test [1] was determined as 32%. In the case of `CC(C)C[C@H](NC(=O)[C@@H](NC(=O)[C@@H](N)CNC(=O)c1cc(N)cc(C(=O)O)c1)C(C)C)C(=O)N[C@@H](CSc1ccccc1)[C@@H](O)C(=O)Nc1cccc(C(=O)O)c1`, the inhibition is 99% in test [2] and 86% in test [1]. The like results for `CC(C)C[C@H](NC(=O)[C@@H](NC(=O)[C@@H](N)CCC(=O)O)C(C)C)C(=O)N[C@@H](CSc1ccccc1)[C@@H](O)C(=O)N[C@@H](CC(=O)O)C(=O)N[C@@H](C)C(=O)N[C@@H](CCC(=O)O)C(=O)N[C@@H](Cc1ccccc1)C(=O)O` (H-EVL[X1]DAEF-OH) were, in that order, 82% and 34%. As to `CC(C)C[C@H](NC(=O)[C@@H](NC(=O)[C@@H](N)CCC(=O)O)C(C)C)C(=O)N[C@@H](CSc1ccccc1)[C@@H](O)C(=O)N[C@@H](CC(=O)O)C(=O)O` (H-EVL[X1]D-OH), the inhibition in test [2] worked out at 69%. On to `CC(C)C[C@H](NC(=O)[C@@H](NC(=O)[C@@H](N)CCC(=O)O)C(C)C)C(=O)N[C@@H](CSc1ccccc1)[C@@H](O)C(=O)Nc1cccc(C(=O)O)c1`, for which the inhibition in test [2] was found to be 96%; in test [1], 57%. On to `CC(C)C[C@H](NC(=O)[C@@H](NC(=O)[C@@H](N)CNC(=O)c1cc(N)cc(C(=O)O)c1)C(C)C)C(=O)N[C@@H](Cc1ccccc1)[C@@H](O)C(=O)Nc1cccc(C(=O)O)c1`, for which the inhibition worked out at 98% in test [2] and 80% in test [1].
